The values that follow come from ChEMBL document CHEMBL1126878, “4,5-Dihydro-1-phenyl-1H-2,4-benzodiazepines: novel antiarrhythmic agents” (J Med Chem, 1993).

The target in series [1] is Sodium channel protein type 5 subunit alpha (cardiac sodium channel) (Rattus norvegicus, UniProt P15389). As to the kind of experiment: in vitro. Conditions: sodium channel from cardiac myocytes, probe [3H]batrachotoxin ([3H]BTX).
The subject of the next series is Canis familiaris. The experiment in a line: Minimal effective dose that resulted in significant reduction in PVC frequency in conscious dogs by po administration after 24 hours of coronary artery ligation. The class given is functional. Conditions: Canis lupus familiaris, read-out: MED. A digest of the protocol:
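Dogs (8.0–19.1 kg) underwent LAD occlusion under halothane anesthesia with Holter electrodes. 24 h after occlusion, animals with PVCs exceeding 50% of heart rate were dosed orally by gavage with agent in water (n = 4 per group). Holter recorded 1 h before and 12–24 h after dosing.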

Series [2] concerns Cavia porcellus. As to the kind of experiment: Effective dose in vivo for cardiac refractoriness (ERP) using paced guinea pig model. The class given is functional. A digest of the protocol: (§1)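 Guinea pig paced in vivo model. Hemodynamics recorded in normal sinus rhythm; ERP measured during brief pacing at baseline and 10 min after dosing. Bolus of 1 mL/kg via left ventricular catheter for doses <10 mg/kg; higher doses infused over 1 min. Cumulative dosing every 15 min up to the maximally tolerated dose (dP/dt reduced >50%). ED20 (ERP +20 ms) and dP/dt20 (20% drop in LV pressure-rise rate) derived by linear regression of individual dose-response curves.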

The test system of series [3] is Felis catus. As to the kind of experiment: Effective refractory period (ERP) after iv administration to anesthetized, acutely infarcted cats at x mg/kg. Format: functional. A digest of the protocol: (§2)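 Anesthetized cats given a slow iv bolus, with single-stage LAD occlusion 10 min later. Stimulating current raised until fibrillation; three baseline sequences about 15 min apart. Pacing repeated every 15 min for 2 h after occlusion, then every 30 min, for 5 h in total. Values are the mean maximum change over 5 h in VFT (mamps) or ERP (ms); cardioversion at 14–50 J.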

Series [4] concerns Cavia porcellus. The experiment in a line: Minimal effective dose that resulted in significant delay in the onset of arrhythmias in guinea pig with iv administration of aconitine hydrochloride. Format: functional. Conditions: read-out: MED. In outline:
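Guinea pigs (n = 6 per dose, parallel groups) received agent or saline iv (1 mL/kg) 10 min before a lethal aconitine hydrochloride challenge (34 μg/kg iv). Times to first PVC, sustained VT and VF (>15 s) were recorded and compared with concurrent controls by one-way ANOVA. MED taken from an ascending semilogarithmic dose escalation as the dose giving significant delay in arrhythmia onset.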

Series [5] deals with Felis catus. The experiment in a line: Ventricular fribrillation threshold (VFT) after iv administration to anesthetized, acutely infarcted cats at 1 mg/kg. The class given is functional, Heart. In outline:
as §2

In series [6] the test system is Cavia porcellus. The experiment in a line: In vivo index of cardiac contractility using paced guinea pig model. Format: functional. A digest of the protocol: as §1
Series [7] deals with Felis catus. As to the kind of experiment: Ventricular fribrillation threshold (VFT) after iv administration to anesthetized, acutely infarcted cats at 0.3 mg/kg. The class given is functional, Heart. A digest of the protocol:
as §2

For series [8], the system named is Felis catus. The experiment in a line: Effective refractory period (ERP) after iv administration to anesthetized, acutely infarcted cats at 1 mg/kg. Format: functional. In outline: as §2
Series [9] deals with Felis catus. The experiment in a line: Ventricular fribrillation threshold (VFT) after iv administration to anesthetized, acutely infarcted cats at 0.03 mg/kg. The class given is functional, Heart. A digest of the protocol:
as §2

The subject of series [10] is Felis catus. The experiment in a line: Effective refractory period (ERP) after iv administration to anesthetized, acutely infarcted cats at 0.03 mg/kg. The class given is functional. A digest of the protocol: as §2
The subject of series [11] is Felis catus. The experiment in a line: Ventricular fribrillation threshold (VFT) after iv administration to anesthetized, acutely infarcted cats at 3 mg/kg. Format: functional, Heart. In outline: as §2
For series [12], the system named is Felis catus. As to the kind of experiment: Effective refractory period (ERP) after iv administration to anesthetized, acutely infarcted cats at 3 mg/kg. The class given is functional. In outline: as §2
For series [13], the system named is Felis catus. The experiment in a line: Ventricular fribrillation threshold (VFT) after iv administration to anesthetized, acutely infarcted cats at 5 mg/kg. Format: functional, Heart. A digest of the protocol: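 Anesthetized cats received a slow iv bolus of test agent, followed 10 min later by single-stage LAD occlusion. Before dosing, VFT was measured three times about 15 min apart as baseline, raising the stimulating current until fibrillation was induced. After occlusion, pacing was repeated every 15 min for 2 h, then every 30 min, to 5 h. The value is the mean maximum VFT change (mamps) over 5 h.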

In series [14] the test system is Felis catus. As to the kind of experiment: Effective refractory period (ERP) after iv administration to anesthetized, acutely infarcted cats at 0.3 mg/kg. Format: functional. In outline: as §2

Where only a bound is given, the exact number is not on record here.

Chain of Sodium channel protein type 5 subunit alpha (cardiac sodium channel) (P15389 whole entry): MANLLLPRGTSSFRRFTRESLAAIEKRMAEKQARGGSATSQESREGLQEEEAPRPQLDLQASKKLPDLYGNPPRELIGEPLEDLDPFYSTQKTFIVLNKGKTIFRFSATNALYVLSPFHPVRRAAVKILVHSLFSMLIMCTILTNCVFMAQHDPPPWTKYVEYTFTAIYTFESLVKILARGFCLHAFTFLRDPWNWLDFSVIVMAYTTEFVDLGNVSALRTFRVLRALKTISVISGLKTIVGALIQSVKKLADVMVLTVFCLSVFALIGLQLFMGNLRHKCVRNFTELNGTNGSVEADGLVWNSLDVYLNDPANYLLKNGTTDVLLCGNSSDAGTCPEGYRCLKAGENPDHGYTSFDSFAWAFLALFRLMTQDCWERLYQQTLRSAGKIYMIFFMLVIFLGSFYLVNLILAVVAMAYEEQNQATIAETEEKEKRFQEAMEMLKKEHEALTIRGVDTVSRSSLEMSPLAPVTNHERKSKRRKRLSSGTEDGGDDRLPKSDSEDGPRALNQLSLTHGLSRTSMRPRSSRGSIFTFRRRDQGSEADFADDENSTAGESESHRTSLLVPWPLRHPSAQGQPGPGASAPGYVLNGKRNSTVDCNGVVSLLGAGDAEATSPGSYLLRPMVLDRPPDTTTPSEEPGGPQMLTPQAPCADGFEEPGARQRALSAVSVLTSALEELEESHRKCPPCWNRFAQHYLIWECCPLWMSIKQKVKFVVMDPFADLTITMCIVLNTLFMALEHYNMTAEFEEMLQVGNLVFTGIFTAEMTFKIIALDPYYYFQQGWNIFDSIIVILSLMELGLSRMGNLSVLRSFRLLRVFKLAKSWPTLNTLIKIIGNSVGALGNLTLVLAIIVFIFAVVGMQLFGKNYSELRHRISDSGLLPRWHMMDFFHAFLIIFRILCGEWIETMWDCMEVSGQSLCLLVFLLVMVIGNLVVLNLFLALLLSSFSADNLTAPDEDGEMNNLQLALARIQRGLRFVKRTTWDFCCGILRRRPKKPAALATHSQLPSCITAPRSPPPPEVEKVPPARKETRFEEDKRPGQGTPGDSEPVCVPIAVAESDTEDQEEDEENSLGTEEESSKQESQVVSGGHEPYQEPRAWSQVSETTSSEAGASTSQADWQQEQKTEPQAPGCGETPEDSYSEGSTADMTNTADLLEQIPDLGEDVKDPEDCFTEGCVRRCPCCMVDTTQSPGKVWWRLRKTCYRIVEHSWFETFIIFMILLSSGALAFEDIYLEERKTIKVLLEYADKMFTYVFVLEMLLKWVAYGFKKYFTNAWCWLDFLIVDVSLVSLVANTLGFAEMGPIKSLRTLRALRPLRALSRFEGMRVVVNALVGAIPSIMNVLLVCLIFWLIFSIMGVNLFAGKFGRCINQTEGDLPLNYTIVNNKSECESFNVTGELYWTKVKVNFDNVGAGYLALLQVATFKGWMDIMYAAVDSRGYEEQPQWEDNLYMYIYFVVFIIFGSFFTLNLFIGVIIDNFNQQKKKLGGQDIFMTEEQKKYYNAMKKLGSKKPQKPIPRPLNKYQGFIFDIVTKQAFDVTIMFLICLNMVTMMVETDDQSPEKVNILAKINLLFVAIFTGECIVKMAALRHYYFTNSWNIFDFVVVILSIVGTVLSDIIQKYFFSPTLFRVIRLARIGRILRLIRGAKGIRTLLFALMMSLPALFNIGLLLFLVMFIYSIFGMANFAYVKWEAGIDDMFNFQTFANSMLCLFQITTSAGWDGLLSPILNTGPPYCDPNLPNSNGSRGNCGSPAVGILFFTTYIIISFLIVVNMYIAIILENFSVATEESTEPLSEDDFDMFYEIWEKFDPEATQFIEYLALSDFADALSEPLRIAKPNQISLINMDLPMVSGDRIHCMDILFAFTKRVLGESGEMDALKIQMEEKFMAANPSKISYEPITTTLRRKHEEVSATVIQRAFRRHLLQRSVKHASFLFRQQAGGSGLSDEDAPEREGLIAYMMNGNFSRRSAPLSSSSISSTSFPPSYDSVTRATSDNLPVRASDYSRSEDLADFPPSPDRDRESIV

The term inhibition denotes how much of the control response was suppressed. A low value points to a weak effect. Molecule `CN1Cc2ccccc2C(c2ccccc2)N=C1CCc1ccc(Cl)cc1.O=C(O)/C=C/C(=O)O` (centres undefined) came in with an inhibition at 10 µM in series [1] of 97%. Besides, the minimal effective dose in the series with Canis familiaris and in the series with Cavia porcellus [4] was 3 mg/kg each time. In the series with Cavia porcellus [2], this molecule came in with an ED20 of 0.1 mg/kg. This molecule also yielded an ERP in the series on Felis catus [3] of 45 ms. Besides, in the series on Felis catus [5], the VFT was 93 mA. The dP/dt20 in the series on Cavia porcellus [6] was 0.85 mg/kg.

Regarding `CN1Cc2ccccc2[C@@H](c2ccccc2)N=C1CCc1ccccc1.Cl`, the values for the minimal effective dose in the series with Canis familiaris and in the series with Cavia porcellus [4] were 3 mg/kg and 0.1 mg/kg, respectively. For the same molecule, the ED20 in the series on Cavia porcellus [2] stood at 0.03 mg/kg. Besides, the ERP in the series with Felis catus [3] came out at 13 ms. In the series on Felis catus [7], this molecule displayed a VFT of 37 mA. In the series on Cavia porcellus [6], this molecule came in with a dP/dt20 of 0.03 mg/kg.

In the case of `CCC1=NC(c2ccccc2)c2ccccc2CN1C.Cl` (centres undefined), the inhibition at 10 µM in series [1] was 50%. Besides, the ERP in the series on Felis catus [8] was 13 ms. In addition, the minimal effective dose with Canis familiaris was found to be 10 mg/kg; in the series with Cavia porcellus [4] it was 3 mg/kg. This molecule also returned an ED20 in the series with Cavia porcellus [2] of 0.6 mg/kg. The VFT in the series on Felis catus [5] is reported as 84 mA. In the series on Cavia porcellus [6], this molecule gave a dP/dt20 of 0.8 mg/kg.

With `CN1Cc2ccccc2[C@H](c2ccccc2)N=C1CCc1ccccc1.Cl`, the ERP in the series with Felis catus [8] is recorded as 21 ms. Also, the figures for the minimal effective dose with Canis familiaris and with Cavia porcellus [4] were 10 mg/kg and 0.1 mg/kg, respectively. Also, the ED20 with Cavia porcellus [2] was 0.02 mg/kg. Besides, in the series on Felis catus [5], the VFT is on record as 82 mA. The dP/dt20 in the series on Cavia porcellus [6] was determined as 0.02 mg/kg.

With `C=C[C@H]1CN2CC[C@H]1C[C@@H]2[C@@H](O)c1ccnc2ccc(OC)cc12` [QUINIDINE], in [1], the inhibition at 10 µM is 68%. Moreover, the results for the minimal effective dose with Canis familiaris and in the series with Cavia porcellus [4] were 30 mg/kg and 1 mg/kg, respectively. This molecule also yielded an ED20 in the series with Cavia porcellus [2] of 7.2 mg/kg. The dP/dt20 with Cavia porcellus [6] amounted to 2.5 mg/kg.

`CN(CCOc1ccc(NS(C)(=O)=O)cc1)CCc1ccc(NS(C)(=O)=O)cc1` [DOFETILIDE] gave a VFT in the series on Felis catus [9] of 43 mA. Besides, the ERP in the series with Felis catus [10] came to 85 ms.

For `CCC1=NC(C)(c2ccccc2)c2ccccc2CN1C.O=C(O)/C=C/C(=O)O` (centres undefined), in series [1], at 10 µM the inhibition was 60%. Moreover, the minimal effective dose was 10 mg/kg with Canis familiaris and below 3 mg/kg with Cavia porcellus [4]. This molecule returned an ED20 in the series on Cavia porcellus [2] of 0.7 mg/kg. The molecule further yielded an ERP in the series with Felis catus [3] of 78 ms. In the series on Cavia porcellus [6], this molecule had a dP/dt20 of 1.2 mg/kg. Also, in the series on Felis catus [11], the VFT came to 81 mA.

As to `O=C(NCC1CCCCN1)c1cc(OCC(F)(F)F)ccc1OCC(F)(F)F` (centres undefined) [FLECAINIDE], the ERP with Felis catus [12] is 5 ms. This molecule returned an inhibition at 10 µM in series [1] of 74%. Also, the minimal effective dose with Canis familiaris was 10 mg/kg; in the series with Cavia porcellus [4], 3 mg/kg. The molecule further showed an ED20 in the series on Cavia porcellus [2] of 12.8 mg/kg. This molecule also yielded a dP/dt20 in the series with Cavia porcellus [6] of 1.8 mg/kg. This molecule also had a VFT in the series on Felis catus [11] of 30 mA.

As for `CCC1=N[C@@H](c2ccccc2)c2ccccc2CN1C.Cl`, the inhibition at 10 µM in [1] is 45%. Besides, the minimal effective dose is above 10 mg/kg in the series with Canis familiaris and 3 mg/kg with Cavia porcellus [4]. In addition, in the series on Cavia porcellus [2], the ED20 turned out to be 7.1 mg/kg. The dP/dt20 with Cavia porcellus [6] was 0.09 mg/kg.

For the molecule `CC(C)N(CCC(C(N)=O)(c1ccccc1)c1ccccn1)C(C)C` (centres undefined) [DISOPYRAMIDE], in [1], at 10 µM the inhibition was 17%. For the same molecule, the minimal effective dose was determined as 40 mg/kg in the series on Canis familiaris and 1 mg/kg with Cavia porcellus [4]. Moreover, the ED20 with Cavia porcellus [2] was 0.2 mg/kg. The molecule further came in with an ERP in the series with Felis catus [3] of 26 ms. In the series with Cavia porcellus [6], this molecule gave a dP/dt20 of 0.03 mg/kg. In the series on Felis catus [13], this molecule registered a VFT of 73 mA.

Regarding `CCC1=N[C@H](c2ccccc2)c2ccccc2CN1C.Cl`, the inhibition at 10 µM in series [1] came out at 42%. The figures for the minimal effective dose with Canis familiaris and in the series on Cavia porcellus [4] were 10 mg/kg and 3 mg/kg, respectively. Further, the ED20 in the series on Cavia porcellus [2] amounted to 0.3 mg/kg. In the series with Felis catus [7], the VFT came to 63 mA. Besides, in the series with Felis catus [14], the ERP came out at 16 ms. In the series on Cavia porcellus [6], the dP/dt20 worked out at 0.3 mg/kg.

Take `CN1Cc2ccccc2C(C)(c2ccccc2)N=C1CC(O)c1ccccc1` (centres undefined): the inhibition at 10 µM in [1] is 92%. The minimal effective dose with Canis familiaris is 10 mg/kg; in the series with Cavia porcellus [4], below 3 mg/kg. Moreover, the ED20 in the series with Cavia porcellus [2] was determined as 0.1 mg/kg. The same molecule registered a dP/dt20 in the series on Cavia porcellus [6] of 0.1 mg/kg.

Molecule `CCOC(=O)C1(c2ccccc2)N=C(CC)N(C)Cc2ccccc21.O=C(O)/C=C/C(=O)O` (centres undefined) showed an inhibition at 10 µM in series [1] of 56%. Further, the minimal effective dose with Canis familiaris is 3 mg/kg; with Cavia porcellus [4], below 3 mg/kg. In the series on Cavia porcellus [2], this molecule gave an ED20 of 0.4 mg/kg. This molecule gave an ERP in the series on Felis catus [3] of 47 ms. In the series with Felis catus [7], the VFT came out at 84 mA. The dP/dt20 with Cavia porcellus [6] is 0.1 mg/kg.

The molecule `CN1Cc2ccccc2C(c2ccccc2)N=C1CCc1ccccc1.Cl` (centres undefined) had an ERP with Felis catus [8] of 61 ms. The minimal effective dose with Canis familiaris is 3 mg/kg; in the series with Cavia porcellus [4], below 3 mg/kg. For the same molecule, the ED20 with Cavia porcellus [2] came out at 0.04 mg/kg. The molecule further had a VFT with Felis catus [5] of 95 mA. For the same molecule, the dP/dt20 with Cavia porcellus [6] is 0.02 mg/kg.
